Bioassay records: PubChem, several laboratories
This is a sample that favours compounds with a hit; in the whole collection about 6.3% have one here.
MT1-MMP txn act – activates MT1-MMP transcription; HT1080 MT1-MMP promoter luciferase reporter, luminescence, overnight; active compounds read high; activation factor at 10 µM; actives 0.16% (n = 86,000);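 active = activation factor of at least 2 for MT1-MMP transcription at 10 µM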
SF-1 act – activators of human nuclear receptor SF-1. Q13285. CHO-K1 Gal4-SF-1 LBD luciferase reporter; % increase over DMSO SF-1-specific signal. activation, % at 10 µM. actives 1.9% (n = 65,000). AID 522;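 active = activation above the mean activation of all tested compounds plus 3 SD, cut at about 50% in these data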
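material = CHO-K1 cells with Gal4–hSF-1 LBD chimera plus Gal4-driven luciferase | compound = 10 µM single point, 1% DMSO | incubation = 20 h compound exposure at 37 °C after 1 h cell settling | measured by = SteadyLite luciferase luminescence | evaluation = percent activation relative to DMSO median and mock-transfected background | control set = DMSO negative control and −SF1 background wells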
M1 antagonist – antagonists of rat M1 muscarinic receptor | P08482 | CHO-M1 cells, Fluo-4 calcium, ACh EC80 antagonist mode; active compounds read low | B-score at 10 µM | actives 3.4% (n = 64,000) | AID 628;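 active = calcium fluorescence response, raw or row-and-column corrected B-score, differing from the plate sample mean either way at a set confidence level, mostly lower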
Target sequence (P08482 whole entry, looked up): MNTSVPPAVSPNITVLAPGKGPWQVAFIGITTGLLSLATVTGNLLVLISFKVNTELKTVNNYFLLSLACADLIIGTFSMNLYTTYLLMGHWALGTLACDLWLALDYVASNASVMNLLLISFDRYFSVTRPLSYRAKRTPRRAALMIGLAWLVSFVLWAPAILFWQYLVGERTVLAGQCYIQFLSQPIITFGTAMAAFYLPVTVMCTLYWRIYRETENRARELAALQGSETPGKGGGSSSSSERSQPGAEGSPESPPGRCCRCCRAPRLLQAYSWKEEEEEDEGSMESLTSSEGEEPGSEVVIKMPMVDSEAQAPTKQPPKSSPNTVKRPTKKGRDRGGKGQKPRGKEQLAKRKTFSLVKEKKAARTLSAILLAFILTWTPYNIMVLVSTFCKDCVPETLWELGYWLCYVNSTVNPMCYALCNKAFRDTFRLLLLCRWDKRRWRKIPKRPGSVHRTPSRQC
M1 ag – M1 muscarinic receptor agonism; CHO-M1 cells, Fluo-4 calcium fluorescence, agonist mode; active compounds read high; B-score at 10 µM; actives 3% (n = 64,000); AID 626;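 active = fluorescence rise, raw or as B-score row- and column-corrected plate score, outside the 99.7% band of its plate's samples, either direction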
RORA act – RORA (human) activation; CHO-K1 Gal4-RORA LBD luciferase reporter, luminescence; percent increase over mock-subtracted basal signal; activation, % at 10 µM; actives 1.5% (n = 65,000); P35398;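 active = activation above the mean of all tested compounds plus 3 SD, cut at about 49% in these data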;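 note: 0% = DMSO-treated RORA cells and 100% = added signal equal to DMSO minus mock-transfected cells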
M1 ag confirm – rat M1 muscarinic agonism, confirmation; shares compounds with M1 ag; CHO-M1 cells, Fluo-4 calcium fluorescence, agonist mode; actives lie on both sides; fluorescence change (max-min) at 10 µM; actives 19% (n = 1,700); AID 1488;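 active = fluorescence change differs from the solvent-only DMSO control mean at a set confidence level in both duplicate runs; inconclusive = differs from solvent-only control mean in just one of two runs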;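 note: an EC20 dose of acetylcholine follows compound addition during the same imaging run; raw fluorescence intensity difference in instrument units with no normalization to controls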
M4 agonist ctr – activates rat M4 receptor in counter-screen for M1 agonists; shares compounds with M1 ag; CHO M4/Gqi5 cells, Fluo-4 calcium fluorescence, agonist mode; actives lie on both sides; fluorescence change (max-min) at 10 µM; actives 9% (n = 1,700);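 active = fluorescence change differing from the plate's solvent-only control wells at 99.7% confidence in both duplicates, whether higher or lower; inconclusive = differs from solvent controls in only one of two duplicates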
The depositor's hits bear a star; ? = inconclusive; . = not tested or not shown.

SMILES	MT1-MMP txn act	SF-1 act	M1 antagonist	M1 ag	RORA act	M1 ag confirm	M4 agonist ctr
Cn1c(C(=O)NC2CCCCC2)cc2c(=O)n(C)c3ccccc3c21	1	-10	0.17	3.8*	2	?	?
C=CCOc1cccc(C2C(C(=O)c3ccc(C)o3)=C(O)C(=O)N2c2nccs2)c1 (configuration not stated)	1.2	3	0.33	58*	27	834*	84*
COc1ccc(C2=NOC(C(=O)N3CCN(c4ccccc4OC)CC3)C2)cc1 (configuration not stated)	1	18	-1.4	2.6*	-14	-15	?
CC(C)(C)NS(=O)(=O)c1ccc(CCC(=O)N2CCCCC2)cc1	1	-11	-0.25	-0.081	-7	.	.
CCOC(=O)c1c(C)n(C)c2ccc(OCC(N)=O)cc12	1.1	4	0.87	2	-7	.	.
CCCCOc1ccc(C(=O)Nc2ccncc2)cc1	1.5	-6	-3.7*	11*	-8	-17	?
CCCN(CCC)c1nc(C)cc(C(C#N)c2nc3ccccc3o2)n1 (configuration not stated)	1.2	-11	0.19	6.4*	-6	4.7	-24
O=C(CSc1nnc(-c2ccc(Cl)s2)o1)N1CCOCC1	1.4	-4	.	.	18	.	.
CC(=O)Nc1nc2n(n1)C(c1ccc(F)cc1)C=C(c1ccccc1)N2 (configuration not stated)	1.1	-4	-0.31	7.6*	7	119*	93*
COCCOC(=O)C1=C(C)NC(=O)NC1c1ccc(OC(=O)c2ccco2)c(OC)c1 (configuration not stated)	1	-5	-0.086	6.8*	19	-8.4	-18
Cc1cc(C)c(S(=O)(=O)N2CCN(c3nc4c(c(=O)n(C)c(=O)n4C)n3C)CC2)c(C)c1	1	26	-0.12	-0.92	24	.	.
CC(=O)N1CC=CC1(CC(C)C)C(=O)NCCN1CCOCC1 (configuration not stated)	1	.	.	.	.	.	.
CCCCCCNc1c(C(=O)OCC)c(=O)[nH]c2ccccc12	1.2	-3	-0.37	5.4*	-12	-28	-33
COC(=O)c1ccc(C(NC(=O)OCc2ccccc2)/C(I)=C/[C@@H](C)C(=O)O)cc1 (some centres not stated)	1	.	.	.	.	.	.
Cn1c2ccccc2c2c(C(=O)NCC3CCCO3)cn(C3CCCC3)c(=O)c21 (configuration not stated)	.	-6	0.0061	8.8*	-9	-9.8	-63
Cc1nnsc1-c1nc2ccccc2[nH]1	1.1	-5	-0.052	-0.34	17	.	.
O=C(Cn1nnc(-c2ccccc2)n1)OCc1csc(-c2ccccc2)n1	1.1	19	-0.21	14*	9	-27	-28
O=C(O)CNS(=O)(=O)c1ccc(F)cc1	1.1	-9	0.11	0.16	12	.	.
COC(=O)c1ccc(-c2sc3nc(N4CCOCC4)c4c(c3c2N)CCCC4)o1	1.1	-8	-0.17	5.5*	-6	4.5	-10
COC(=O)C1CCN(C(=O)COC(=O)c2n[nH]c3ccccc23)CC1	1.2	4	0.044	0.043	18	.	.
Cc1ccc2cc3c(NC(=O)C(C)C)nn(C)c3nc2c1	1	-22	0.093	0.12	3	.	.
COC(=O)Cc1ccc(NC(=O)c2ccc(Br)o2)cc1	1.5	48	-0.37	-0.025	35	.	.
CC(=O)C1=C(O)C=C(c2ccco2)CC1c1ccco1 (configuration not stated)	1.2	-12	-0.14	1.5	-4	.	.
CCOC(=O)CC(=O)CSc1nc2ccccc2c(=O)n1-c1ccc(C(=O)N2CCOCC2)cc1	1	-18	0.064	0.39	-8	.	.
CCCCCn1c(N(C)Cc2ccccc2)nc2c1c(=O)[nH]c(=O)n2C	1.1	-5	0.11	0.38	24	.	.
SMILES	MT1-MMP txn act	SF-1 act	M1 antagonist	M1 ag	RORA act	M1 ag confirm	M4 agonist ctr
Cc1csc(SCCn2c(N3CCN(c4ccccc4)CC3)nc3c2c(=O)[nH]c(=O)n3C)n1	1.1	14	-2.5*	5.4*	-4	?	-57
COc1cc(N)ccc1Cc1ccc(N)cc1OC	1.1	-12	1.1	3.7*	-9	-19	-27
Cc1c(C(=O)OCC(C)C)[nH]c2c1C(=O)CC(c1ccco1)C2 (configuration not stated)	0.4	-18	-0.0042	0.2	-13	.	.
c1ccc(-c2nc(-n3ccnc3)nc(-n3ccnc3)n2)cc1	1.1	-18	-2.4	7.9*	-16	-0.7	2.3
O=c1c2ccccc2nc2n1CCN2Cc1ccc(Cl)cc1	1.3	-20	-1.8	5.6*	-7	?	-59
CCn1nnnc1SCC(=O)Nc1ccc2c(c1)OCO2	1.3	.	.	.	.	.	.
Cc1ccc(-n2c(C)nn(-c3ncc(C(F)(F)F)cc3Cl)c2=O)cc1	0.8	.	.	.	.	.	.
C1=CC2CC1CC2CN1CCN(c2ccccc2)CC1 (configuration not stated)	1.2	-18	-1.4	6.4*	0	?	-42
CCOC(=O)C1CCCN(c2cc(C)nc3cc(-c4ccc(F)cc4)nn23)C1 (configuration not stated)	1.1	10	-3.8*	30*	4	386*	-23
Cc1ccc2nc(-c3cccc(NC(=O)c4ccco4)c3)[nH]c2c1	1.6	48	-0.0048	7*	46	-28	-38
COc1ccc(C2C(C(C)=O)=C(C)N=c3s/c(=C\c4cc(C)n(C)c4C)c(=O)n32)c(OC)c1 (configuration not stated)	1	-6	-0.086	144*	-6	458*	?
O=C(Nc1nnc(SCc2ccc(Cl)cc2)s1)c1ccco1	1.3	13	1.3	-0.72	-11	.	.
COc1ccc(NC(=O)c2ccccc2NC(=O)c2ccco2)c(OC)c1	1.1	0	-0.42	7.7*	-12	?	-49
CCOC(=O)C(CC)n1cnc2c(nnn2-c2ccc(C)cc2)c1=O (configuration not stated)	1.5	9	0.53	6.4*	0	-22	-71*
Cc1ccc(OCCN2CCN(C(=O)CCC(=O)Nc3nnc(C(C)C)s3)CC2)cc1	1.2	-16	-1.9	13*	-6	5.1	0.75
COc1ccc(S(=O)(=O)Nc2ccccc2C(=O)NCc2ccco2)cc1	1.1	-11	-0.13	3.9*	0	-2.3	-25
O=C(Nc1ccccc1)Nc1ccc(S(=O)(=O)N2CCCCC2)cc1	1.1	8	-0.67	3.5*	4	-14	-28
COC(=O)c1ccc(C(NC(=O)OCc2ccccc2)/C(=C/[C@@H](C)C(=O)NCc2cc(F)cc(F)c2)c2cccnc2)cc1 (some centres not stated)	1.3	.	.	.	.	.	.
CCOC(=O)N1CCC(NC(=O)C2CCCN(Cc3nc(-c4cccc(Cl)c4)oc3C)C2)CC1 (configuration not stated)	.	-58	-4.4*	10*	-63	-5.4	-56
c1ccc(-n2ncc3c(NCCN4CCOCC4)ncnc32)cc1	1.8	38	0.3	-0.29	46	.	.
c1ccc(OCCCN2CCCC2)cc1	1	.	.	.	.	.	.
